CSC inhib – cancer stem cell inhibition | 300,000 tested, 1.1% active | inhibition, % at 7.5 µM | cancer stem cell-like cells viability, luminescence; in the data active = inhibition above about 75%; tested in HMLE shEcad cells
Beta apoptosis – beta cell apoptosis inhibition; INS-1E cytokine-induced death, ATP luminescence, 48 h; percent of positive-control rescue, neutral wells zero; protection from apoptosis, % (concentration not given with the values); 300,000 tested, 0.8% active;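 active = Every replicate reaches about 75%, or at least half do and their mean reaches it too, limit read from the data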;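 also: 0% = cytokine-treated negative control wells and 100% = positive control rescue; higher means more ATP so stronger rescue from cytokine killing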
HIF act – HIF pathway transcriptional activation; U2OS HRE-luciferase reporter, luminescence; normalized: DMSO 0%, desferrioxamine 100%; activation, % at 7.5 µM (by protocol); 300,000 tested, 0.32% active;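 active = mean activation of at least 10% of the iron chelator positive control signal, with at least half of replicates also reaching 10%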
PfHsp90 set2 – reduces growth (ATP signal) of yeast expressing P. falciparum Hsp90 | S. cerevisiae expressing PfHsp90, BacTiter-Glo ATP, 48 h; yeast lacking PDR1 and PDR3 efflux regulators | 310,000 tested, 0.32% active | inhibition, % at 9.4 µM;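 active = every replicate shows inhibition above about 80%, whatever the replicate mean, limit read from the data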;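 also: 0% = DMSO neutral controls and 100% = 20 µM radicicol positive controls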
T cruzi inh – T. cruzi replication inhibition. T. cruzi beta-gal in NIH3T3, luminescence, 90 h. inhibition, % (test concentration not listed). AID 1885. 300,000 tested, 1.4% active;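 active = mean inhibition across valid replicates above about 55%, limit read from the data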;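 also: signal also drops with host cell toxicity which is not excluded here; 0% = plate median of DMSO wells and 100% = zero luminescence signal; higher percent means less beta-gal luminescence so fewer parasites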
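System: mouse NIH/3T3 fibroblasts infected with β-gal-expressing T. cruzi Tulahuen C4 / Input: NIH/3T3 cells, 5,000 per well / Buffer or medium: Low-serum DMEM with 2% FBS / Probe or stimulus: 5000 reporter trypomastigotes per well / Schedule: ≥90 h infection period, 3 h prior cell attachment / Measured by: GalScreen luminescence, 60 min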
SKKanGAS inh – inhibitors of SKKanGAS S. pyogenes growth in kanamycin (SK-promoter or general growth effect). BacTiter-Glo, 6 h. inhibition, % at 7.5 µM. 300,000 tested, 1.3% active. AID 1662;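 active = mean replicate score, as percent of positive control median, at least 50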;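 also: strain carries kanamycin resistance gene driven by streptokinase promoter and grows in 40 µg/ml kanamycin; loss of luminescence reflects streptokinase promoter inhibition or plain growth inhibition; 0% = median of DMSO wells and 100% = positive control at its reference dose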
The depositor's hits bear a star; ? = inconclusive; / = no result shown. Only some compounds are listed: those with a hit (about 3.6% of all), similar ones and a draw of the others.

SMILES	CSC inhib	Beta apoptosis	HIF act	PfHsp90 set2	T cruzi inh	SKKanGAS inh
NC(=O)c1cccc2ccccc12	-11.7	-5.5	-0.3	-25.6	-8.6	-11.9
CC(C)Cc1ccc(CN2CCCC(NC(=O)c3nn(C)c(=O)c4ccccc34)C2)cc1 (stereo not drawn)	/	/	-0.1	2.6	60.4*	7.4
Cc1ccc(S(=O)(=O)N2CCN(C(=O)COC(=O)c3cccc(Cl)c3)CC2)c(C)c1	2.0	-3.2	/	-19.7	/	/
CCc1nnc(NC(=O)C(NC(=O)c2ccccc2Cl)C(C)C)s1 (stereo not drawn)	-6.4	-6.4	0.0	9.7	-2.0	-0.7
CS(=O)(=O)c1ccccc1-c1csc(N2CCC(C(N)=O)CC2)n1	-18.4	-10.2	/	/	/	/
O=C(NCc1ccco1)c1cc2n(n1)C(C(F)(F)F)CC(c1ccc(Br)cc1)N2 (stereo not drawn)	10.8	26.9	0.4	-30.0	2.3	10.1
COc1cccc(C(=O)NCC2(c3ccccc3)CCCC2)c1	3.9	4.7	0.2	-11.2	-15.0	-13.9
CCC(Sc1nc(C)cc(=O)[nH]1)C(=O)Nc1sc2c(c1C#N)CCCC2 (stereo not drawn)	3.9	-24.8	22.5*	-4.9	-17.6	20.0
CCc1c(C)c(C#N)c2nc3ccccc3n2c1NCCN(C)C	-1.2	9.5	0.3	17.3	67.8*	1.3
Cc1ccc(OCc2cc(C(=O)NC3CCCCC3)no2)cn1	/	/	0.8	-4.9	-22.1	-6.6
Cn1c(N2CCOCC2)c(/C=N/OC(=O)c2cccnc2Cl)c2ccccc21	/	/	0.1	-10.8	6.9	-4.0
CCC1(c2ccc(F)cc2)NC(=O)N(CC(=O)Nc2ccc(-c3nc4ccc(C)cc4s3)cc2)C1=O (stereo not drawn)	22.3	91.9*	-0.1	3.6	52.6	30.6
CCn1c(=NC(=O)CCS(=O)(=O)c2ccccc2)sc2cccc(OC)c21	-5.9	87.3*	0.2	8.2	?	34.2
Cc1nc2c(cnn2CCO)c(=O)[nH]1	/	/	/	-9.0	/	/
CCN(CC)c1ccc(NC(=O)COc2ccc(N(C)S(=O)(=O)c3cccs3)cc2)cc1	18.8	0.4	-1.0	7.1	60.5*	2.4
Cc1cccc(C(=O)Oc2ccccc2/C=N/NC(=O)c2ccc(NC(=O)C(C)(C)C)cc2)c1	26.4	19.1	-0.3	-12.6	-0.1	13.9
O=C(COc1ccccc1-c1ccccc1)N/N=C/c1ccc2ccccc2c1	100.5*	97.1*	-1.2	-46.1	13.1	88.2*
Cc1cc(N/N=C/c2ccccc2Cl)nc(NCc2ccccc2)n1	93.6*	35.1	1.0	-1.5	31.3	15.4
O=c1cc(-c2ccccc2Cl)oc2c([N+](=O)[O-])c(O)cc(O)c12	1.4	9.1	3.6	-29.8	14.7	25.7
COc1ccc2c(c1)c(CC(=O)Nc1ccccc1OC)c(C)n2C(=O)c1ccc(Cl)cc1	3.9	4.1	-0.2	-3.0	48.2	3.0
Cc1cccc(N/N=C/c2ccc(O)c(O)c2O)c1	5.7	-4.3	-0.2	15.5	1.2	13.8
O=C(c1cnn2c(C(F)(F)F)cc(-c3cccs3)nc12)N1CCN(Cc2ccccc2)CC1	9.5	14.9	-1.5	-5.0	74.6*	-7.5
O/N=C(\c1ccc(Cl)cc1Cl)c1ncc(C(F)(F)F)cc1Cl	?	-14.2	-0.3	5.1	18.0	51.2*
S=c1[nH]c2ccc3ccccc3c2[nH]1	1.3	-1.8	0.4	-0.8	-22.4	-2.8
O=C1OCc2cc(NC(=O)C34CC5CC(CC(C5)C3)C4)ccc21	/	2.8	827.8*	10.1	-4.9	16.7
SMILES	CSC inhib	Beta apoptosis	HIF act	PfHsp90 set2	T cruzi inh	SKKanGAS inh
COCCNc1nc(-c2cc(C)n(CCc3ccc(OC)cc3)c2C)cs1	2.7	1.4	-0.5	-11.7	60.3*	-5.2
C/C(=N\NC(=O)c1ccccn1)c1ccc(Cl)cc1	-0.3	4.5	3.4	/	0.0	5.9
N=C1SC(c2ccccc2)C(=O)N1c1ncc(Cc2ccccc2)s1 (stereo not drawn)	64.9	12.0	0.7	-7.4	3.5	97.2*
Cc1nc2ccccn2c1C(=O)NC1CCCc2ccccc21 (stereo not drawn)	-2.3	41.3	0.3	2.5	9.4	11.5
C(=C\c1nc(N2CCCCCC2)c2ccccc2n1)/c1ccccc1	79.0*	109.1*	-0.2	-22.8	27.1	41.7
O=C(NC(Cc1ccccc1)C(=O)N1CCN(c2ccccc2O)CC1)c1ccccc1 (stereo not drawn)	/	/	/	21.8	/	/
COc1cc(/C=N/NC(=O)c2cc(-c3ccc4c(c3)OCO4)n[nH]2)ccc1O	75.1*	41.9	1.3	3.4	5.6	13.4
C/C(Cn1nc([N+](=O)[O-])cc1C)=N\NC(=O)c1cccc(Br)c1	4.3	-0.9	0.1	9.1	6.0	1.2
Fc1ccc2c(c1)C1C=CCC1C(c1cc3c(cc1Br)OCO3)N2 (stereo not drawn)	6.8	2.4	-0.8	21.6	22.8	73.1*
C=CCn1c(CNc2ccccc2)nnc1SCC(=O)N/N=C/c1ccc(O)cc1O	86.2*	-0.4	0.9	-25.0	15.4	14.7
N#CC1(Nc2ccc([N+](=O)[O-])cc2)CCCC1	/	/	/	5.9	/	/
O=[N+]([O-])c1nn(-c2ccc3c(c2)OCCO3)n(O)c1=NC1CCN(Cc2ccccc2)CC1	15.9	29.5	1.3	/	62.1*	-12.5
O=C(C[C@@H]1C/C=C/CC[C@H](Cc2ccc(F)cc2)C(=O)OC[C@@H](Cc2ccccc2)NC1=O)N[C@H](CO)Cc1ccccc1	105.0*	123.7*	/	-33.5	/	/
COc1ccc2c(c1C)CCC(C)(C#N)C2=O (stereo not drawn)	/	/	/	-12.5	/	/
Cc1cccc(C)c1NC(=S)N/N=C/c1ccc(OCCC(C)C)cc1	11.8	/	0.4	/	62.6*	66.5*
O=C(CNS(=O)(=O)c1cccc2nsnc12)NCCc1ccccc1	-11.3	-2.6	0.1	-11.0	4.3	-5.7
C/C(=N\NC(=O)CNc1cccc(Cl)c1C)C1CC1	-6.7	0.2	0.3	-11.2	-13.1	25.9
CCCCNS(=O)(=O)CCNCc1ccco1	/	/	/	-28.5	/	/
O=C(NCC(c1cccs1)N1CCOCC1)c1cccc([N+](=O)[O-])c1 (stereo not drawn)	-1.9	0.3	-0.7	0.5	-23.1	0.3
Cc1cc(O)ccc1NC(=S)NC(=O)c1cncc(Br)c1	21.5	6.4	-0.2	-79.2	-33.1	73.7*
